Results reported in article PMC2193344 (The Journal of Experimental Medicine, 2001).
Ends that are not written are not given here.

What was measured:
[1] = target: T1, transporter associated with antigen processing (TAP) (Homo sapiens, UniProt Q03518+Q03519); experiment: Streptolysin O peptide transport assay; format: biochemical
T1 sequence (Q03518 1-748): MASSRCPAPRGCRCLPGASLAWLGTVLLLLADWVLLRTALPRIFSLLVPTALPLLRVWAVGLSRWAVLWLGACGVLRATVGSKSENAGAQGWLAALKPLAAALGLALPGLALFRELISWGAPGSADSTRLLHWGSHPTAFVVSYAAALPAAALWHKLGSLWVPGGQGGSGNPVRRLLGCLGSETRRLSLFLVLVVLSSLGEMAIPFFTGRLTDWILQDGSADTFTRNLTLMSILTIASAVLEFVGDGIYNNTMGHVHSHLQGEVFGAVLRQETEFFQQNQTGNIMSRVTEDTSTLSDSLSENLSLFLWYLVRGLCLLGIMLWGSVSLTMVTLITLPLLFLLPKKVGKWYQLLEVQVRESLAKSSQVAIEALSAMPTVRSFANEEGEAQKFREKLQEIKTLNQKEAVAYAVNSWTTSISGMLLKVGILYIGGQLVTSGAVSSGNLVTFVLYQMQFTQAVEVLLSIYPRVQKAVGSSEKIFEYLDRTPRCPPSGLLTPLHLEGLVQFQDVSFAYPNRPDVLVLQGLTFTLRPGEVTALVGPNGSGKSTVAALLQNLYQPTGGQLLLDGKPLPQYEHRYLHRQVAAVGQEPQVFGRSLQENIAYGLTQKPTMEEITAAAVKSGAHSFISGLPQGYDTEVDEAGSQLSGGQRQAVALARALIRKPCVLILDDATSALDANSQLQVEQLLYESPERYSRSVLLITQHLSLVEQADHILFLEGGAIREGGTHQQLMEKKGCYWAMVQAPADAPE
T1 sequence (Q03519 1-686): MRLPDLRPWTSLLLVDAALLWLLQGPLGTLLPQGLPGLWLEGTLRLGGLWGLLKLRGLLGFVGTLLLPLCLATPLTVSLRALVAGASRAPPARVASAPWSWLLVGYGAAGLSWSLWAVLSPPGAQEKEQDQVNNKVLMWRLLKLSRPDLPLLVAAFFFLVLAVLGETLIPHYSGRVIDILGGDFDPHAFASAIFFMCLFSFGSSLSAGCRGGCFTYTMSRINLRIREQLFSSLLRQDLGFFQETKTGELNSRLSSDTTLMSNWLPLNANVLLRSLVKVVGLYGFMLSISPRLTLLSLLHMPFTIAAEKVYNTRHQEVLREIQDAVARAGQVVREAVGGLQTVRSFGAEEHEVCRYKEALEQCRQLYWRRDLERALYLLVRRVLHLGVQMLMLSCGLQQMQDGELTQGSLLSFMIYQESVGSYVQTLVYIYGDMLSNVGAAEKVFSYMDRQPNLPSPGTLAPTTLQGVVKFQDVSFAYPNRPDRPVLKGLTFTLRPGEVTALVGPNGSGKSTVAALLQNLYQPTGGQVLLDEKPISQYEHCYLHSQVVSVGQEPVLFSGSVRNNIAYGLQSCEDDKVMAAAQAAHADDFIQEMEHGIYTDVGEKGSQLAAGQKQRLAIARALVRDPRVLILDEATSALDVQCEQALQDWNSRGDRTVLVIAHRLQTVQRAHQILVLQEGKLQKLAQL
In short: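 TAP+ T1 TxB hybrid cells (10^6/sample; grown in RPMI 1640, 4 mM Hepes, 5% FCS, 3 mM l-glutamine) permeabilised with streptolysin O (15 U/ml) for 15 min on ice. Then 5 min at 37°C with 100 ng chloramine-T 125I-labelled reporter peptide, ATP (100 mM stock) and competitor peptide dilutions. TAP-negative T2 cells served as negative control. Duplicates; triplicates for T2 and uninhibited T1.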

HLA-A*0201 molecules = HLA-A*0201 molecules (Homo sapiens, UniProt P04439, D140Y/D185E/D98H/E176V/E277Q/G131W/G231S/I119V/I121R/I166T/I218V/L300P/L318F/N151K/N90K/P208A/P217A/Q86G/Q94H/R138H/R169H/T345S); experiment: Class I peptide-binding affinity assay

Sequence	IC50 [1]	IC50 (HLA-A*0201 molecules)
KSADHPTLDKVLEV [KSADHPTLDKVLEV]	102 µM	–
PTLDKVLEV [PTLDKVLEV]	175 µM	–
RTLDKVLEV [RTLDKVLEV]	30 to 45 µM	0.04 µM
HPTLDKVLEV [HPTLDKVLEV]	355 µM	–
